Experimental findings from ChEMBL document CHEMBL3124904, “Second-generation derivatives of the eukaryotic translation initiation inhibitor pateamine A targeting eIF4A as potential anticancer agents” (Bioorg Med Chem, 2014) are described below.

The nature of data set [1]: Half life in RPMI media at 10 uM by HPLC analysis. The format is physicochemical. The method in brief: (§1)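 Compound added from DMSO stock to pre-heated RPMI 1640 (1.8 mL) plus 0.2 mL human AB male serum or FBS, or to 2 mL RPMI alone, at final 1 or 10 μM. Samples analysed by HPLC at pH 9.5 (formic acid/ammonia in acetonitrile/water), with conversion taken from the substrate/internal standard peak ratio. Run in triplicate; half-lives ± SD.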

The nature of data set [2]: Half life in RPMI media at 10 uM by HPLC analysis in presence of fetal bovine serum. It counts as ADME. The conditions noted are these: cattle. The method in brief: as §1
A short description of data set [3]: Half life in RPMI media at 10 uM by HPLC analysis in presence of human blood serum. The format is ADME. The method in brief:
as §1

A short description of data set [4]: Selectivity ratio of IC50 for MEF to IC50 for human Jurkat T cells. It counts as cell-based. The conditions noted are these: mouse (MEF) and human (Jurkat T cells), read-out: Ratio IC50.
A short description of data set [5]: Selectivity ratio of IC50 for MEF to IC50 for human SK-MEL-2 cells. It counts as cell-based. The conditions noted are these: mouse (MEF) and human (SK-MEL-2 cells), MEF and SK-MEL-2 cells; read-out: Ratio IC50.
The test system of a further data set is MEF. Briefly: Antiproliferative activity against MEF after 72 hrs by MTT assay. It counts as cell-based. Conditions: Mus musculus. (Tetrazolium assays rely on reduction of a dye to a coloured formazan, in cell work by metabolically active cells.)
A short description of data set [6]: Selectivity ratio of IC50 for MEF to IC50 for human HeLa cells. Conditions: mouse (MEF) and human (HeLa cells), read-out: Ratio IC50. The format is cell-based.
In data set [7] the test system is SK-MEL-2. Briefly: Antiproliferative activity against human SK-MEL-2 cells after 72 hrs by MTT assay in presence of 5% FBS. The format is functional, cell-based. Conditions: SK-MEL-2, 72 h. The method in brief: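 SK-MEL2 grown with reduced serum (5% FBS) to slow proliferation. Compounds added in DMSO (0.1% final), followed by a 72 h MTT proliferation assay.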

A short description of data set [8]: Dissociation constant, pKa of the compound. The format is physicochemical.
In data set [9] the test system is SK-MEL-2. Put plainly: Selectivity ratio of IC50 for human SK-MEL-2 cells in presence of 5% FBS to IC50 for human SK-MEL-2 cells in presence of 10% FBS. It counts as functional.
The species named for data set [10] is Oryctolagus cuniculus. Put plainly: Inhibition of cap-independent HCV-IRES-induced translation in rabbit reticulocyte lysate at 500 nM after 1.5 hrs by luciferase reporter gene assay. It counts as functional. Summed up: (§2)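 Capped bicistronic reporter mRNA: cap-dependent firefly luciferase first cistron, HCV IRES-driven Renilla second cistron. Transcribed in vitro with SP6 from the BamHI-linearised plasmid. 200 ng RNA translated in rabbit reticulocyte lysate with 70 mM KCl, 2 mM DTT, RNasin and compound in DMSO (5% v/v final), 30 °C for 1.5 h. Dual luciferase readout. Duplicates, 4 independent assays, mean IC50 by curve fit.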
For orientation: A reporter such as luciferase makes a cellular process visible.

Data set [11] can be described thus: Binding affinity to eIF4A1/2 in rabbit reticulocyte lysate assessed as inhibition of cap-dependent translation after 1.5 hrs by dual luciferase reporter gene assay. Also noted: species or system Oryctolagus cuniculus. The method in brief: as §2
The nature of data set [12]: Antiproliferative activity against human Jurkat T cells after 72 hrs by MTT assay. It counts as functional, cell-based. The method in brief: (§3)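 HeLa and SK-MEL2 grown in DMEM, Jurkat in RPMI 1640, each with 10% FBS and penicillin-streptomycin, at 37 °C and 5% CO2. Adherent cells seeded at 2000/well and left to recover overnight; Jurkat seeded at 5000/well with no recovery. Compound added in DMSO (0.1% final), then 72 h incubation and MTT readout.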

The test system of data set [13] is SK-MEL-2. Put plainly: Antiproliferative activity against human SK-MEL-2 cells after 72 hrs by MTT assay in presence of 10% FBS. The conditions noted are these: SK-MEL-2, 72 h. The format is functional, cell-based. Summed up:
as §3

Another data set deals with HeLa. Put plainly: Antiproliferative activity against human HeLa cells after 72 hrs by MTT assay. It counts as functional, cell-based. Summed up:
as §3

A further data set concerns Jurkat. Briefly: Antiproliferative activity against human Jurkat T cells up to 10^4 nM after 72 hrs by MTT assay. It counts as functional, cell-based. Summed up: as §3
Data set [14] deals with SK-MEL-2. Put plainly: Selectivity ratio of IC50 for human SK-MEL-2 cells in presence of 10% FBS to IC50 for human SK-MEL-2 cells in presence of 5% FBS. It counts as functional.
The species entered for data set [15] is Oryctolagus cuniculus. Put plainly: Binding affinity to eIF4A1/2 in rabbit reticulocyte lysate assessed as cap-dependent translation at 500 nM after 1.5 hrs by dual luciferase reporter gene assay relative to control. Summed up:
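Rabbit reticulocyte lysate translating the cap-dependent/HCV IRES dual-luciferase mRNA, with compound at 500 nM in DMSO (5% v/v final), 30 °C for 1.5 h. Cap-dependent luciferase expressed as % translation relative to DMSO control.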

Calls of active or inactive are those of the source. No cut-off for these calls is given here. Some results are limits rather than exact numbers.

For the molecule `CC(/C=C/C(C)=C/[C@@H]1Cc2nc(cs2)CCCCC(=O)O[C@@H](C)C/C(C)=C/C=C\C(=O)O1)=C\CN1CCCC1`, the results for the t1/2 in [1], in data set [2] and in data set [3] were 3.87 h, 14.8 h and 11.7 h, respectively. Also, the selectivity ratio in data set [4], in [5] and in data set [6] was 4 in each case. For the same molecule, the IC50 was over 100 nM in the data set with MEF; 154 nM with SK-MEL-2 [7]; 54.8 nM in data set [11]; 25 nM in data set [12]; 27 nM in the data set with SK-MEL-2 [13]; 23 nM with HeLa. Besides, in data set [8], the pKa was found to be 11. In the data set with SK-MEL-2 [9], the “Ratio IC50” value is 6. Moreover, the inhibition result in the data set listed under Oryctolagus cuniculus [10] is “inactive”.

For `CC(/C=C/C(C)=C/[C@@H]1Cc2nc(cs2)CCCCC(=O)O[C@@H](C)C/C(C)=C/C=C\C(=O)O1)=C\CN1CCOCC1`, the t1/2 in data set [1] was found to be 0.89 h; in data set [2], 9.23 h; in data set [3], 17.8 h. The selectivity ratio in data set [4], in [5] and in data set [6] was 5 in each case. The IC50 is over 2000 nM in the data set with MEF; 157 nM in the data set on SK-MEL-2 [7]; 72.2 nM in data set [11]; 320 nM with SK-MEL-2 [13]; 430 nM in the data set on HeLa. The pKa in data set [8] worked out at 8.36. Moreover, the inhibition result in the data set listed under Oryctolagus cuniculus [10] is “inactive”. In addition, in the data set with Jurkat, the result was inactive. For the same molecule, in the data set with SK-MEL-2 [14], the “Ratio IC50” value is recorded as 2.

On to `CC(/C=C/C(C)=C/[C@@H]1Cc2nc(cs2)CCCCC(=O)O[C@@H](C)C/C(C)=C/C=C/C(=O)O1)=C\CN(C)C`, for which the Activity in the data set filed under Oryctolagus cuniculus [15] was 80%. In the data set filed under Oryctolagus cuniculus [10], the inhibition result was “inactive”. In addition, the IC50 in [11] is over 500 nM; in data set [12], over 10000 nM; with SK-MEL-2 [13], 950 nM; in the data set with HeLa, 860 nM.

The term IC50 denotes the concentration needed to halve the response being measured. For orientation: pKa means the pH at which an ionisable group is half protonated. The low end stands for a stronger acid or weaker base, the high end for a weaker acid or stronger base.
